Source: ChEMBL document CHEMBL4251757 (J Med Chem, 2018)
Blank lines part the entries; values can stand above or below the compound they belong to.

What was measured:
[1] = Cmax in cynomolgus monkey plasma at 1 mg/kg administered via oral gavage by RP-HPLC analysis; format: ADME, organism-based, Macaca fascicularis; parameters: dose 1 mg/kg, route oral
In short: (§1)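 Female cynomolgus monkeys (2.5–3.5 kg). Compound dissolved in EtOH at 75 mg/mL, diluted in 10 volumes of 20 mM NaHCO3 pH 8.0 (9.1% EtOH) and given by oral gavage; 4.4 mL/kg for 30 mg/kg, 2.2 mL/kg for lower doses. Blood drawn into heparin pre-dose and at 0.5, 1, 2, 4, 8, 12, 24 h, sometimes 3 and 7 days. Plasma diluted with 2 volumes MeOH plus internal standard, then RP-HPLC.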

[2] = Cmax in cynomolgus monkey plasma at 30 mg/kg administered via oral gavage by RP-HPLC analysis; format: ADME, organism-based, Macaca fascicularis; parameters: dose 30 mg/kg, route oral; in short: as §1
[3] = Cmax in cynomolgus monkey plasma at 2 mg/kg administered via oral gavage by RP-HPLC analysis; format: ADME, organism-based, Macaca fascicularis; parameters: dose 2 mg/kg, route oral; in short: as §1
[4] = Tmax in cynomolgus monkey plasma at 30 mg/kg administered via oral gavage by RP-HPLC analysis; format: ADME, organism-based, Macaca fascicularis; in short: as §1
[5] = Half life in cynomolgus monkey plasma at 1 mg/kg administered via oral gavage by RP-HPLC analysis; format: ADME, organism-based, Macaca fascicularis; in short: as §1
[6] = Tmax in cynomolgus monkey plasma at 5 mg/kg administered via oral gavage by RP-HPLC analysis; format: ADME, organism-based, Macaca fascicularis; in short: as §1
[7] = Half life in cynomolgus monkey plasma at 15 mg/kg administered via oral gavage by RP-HPLC analysis; format: ADME, organism-based, Macaca fascicularis
[8] = Tmax in cynomolgus monkey plasma at 2 mg/kg administered via oral gavage by RP-HPLC analysis; format: ADME, organism-based, Macaca fascicularis; in short: as §1
[9] = AUC (0 to 24 hrs) in cynomolgus monkey plasma at 30 mg/kg administered via oral gavage by RP-HPLC analysis; format: ADME, organism-based, Macaca fascicularis; parameters: dose 30 mg/kg, time < 24 hr, route oral; in short: as §1
[10] = Plasma concentration in cynomolgus monkey at 30 mg/kg administered via oral gavage after 7 days by RP-HPLC analysis; format: ADME, organism-based, Macaca fascicularis; in short: as §1
[11] = Half life in cynomolgus monkey plasma at 5 mg/kg administered via oral gavage by RP-HPLC analysis; format: ADME, organism-based, Macaca fascicularis; in short: as §1
[12] = Cmax in cynomolgus monkey plasma at 5 mg/kg administered via oral gavage by RP-HPLC analysis; format: ADME, organism-based, Macaca fascicularis; parameters: dose 5 mg/kg, route oral; in short: as §1
[13] = Half life in cynomolgus monkey plasma at 10 mg/kg administered via oral gavage by RP-HPLC analysis; format: ADME, organism-based, Macaca fascicularis; in short: as §1
Oxoeicosanoid receptor 1 = Oxoeicosanoid receptor 1 (Homo sapiens, UniProt Q8TDS5); test: Antagonist activity at OXE receptor in human neutrophils assessed as inhibition of 5-oxo-ETE-induced calcium mobilization incubated for 2 mins followed by 5-oxo-ETE addition measured after 1 min by fluorescence assay; format: functional
In short: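 Human neutrophils were isolated from healthy donors by dextran sedimentation and Ficoll-Paque centrifugation, then loaded with indo-1. Fluorescence was read at 37 °C in a stirred cuvette. Antagonist was added at various concentrations; 2 min later 5-oxo-ETE (10 nM) was added. Digitonin (final 0.1%) followed 1 min later to give maximal fluorescence.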

[14] = AUC (0 to 24 hrs) in cynomolgus monkey plasma at 5 mg/kg administered via oral gavage by RP-HPLC analysis; format: ADME, organism-based, Macaca fascicularis; parameters: dose 5 mg/kg, time < 24 hr, route oral; in short: as §1
[15] = Plasma concentration in cynomolgus monkey at 30 mg/kg administered via oral gavage after 24 hrs by chiral-HPLC analysis; format: ADME, organism-based, Macaca fascicularis
In short: (§2)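 After oral gavage of racemate at 30 mg/kg, plasma C025 or its metabolite was isolated by RP-HPLC, then run by chiral HPLC on Cellulose-1 at 2 ml/min and 30 °C. Mobile phase was hexane/MeOH/HOAc 97.5:2.5:0.1 for parent and 97:3:0.1 for metabolite. Samples were taken at 4 h and 24 h; n=2 for enantiomer levels.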

[16] = Half life in cynomolgus monkey plasma at 2 mg/kg administered via oral gavage by RP-HPLC analysis; format: ADME, organism-based, Macaca fascicularis; in short: as §1
[17] = Drug metabolism in cynomolgus monkey plasma at 30 mg/kg administered via oral gavage assessed as metabolite (R)-5-(5-Chloro-2-((S)-1-hydroxy-6-phenylhexyl)-1-methyl-1Hindol-3-yl)-3-methyl-5-oxopentanoic acid formation after 4 hrs by chiral-HPLC analysis; format: ADME, organism-based, Macaca fascicularis; settings: in vivo; in short: as §2
[18] = AUC (0 to 24 hrs) in cynomolgus monkey plasma at 15 mg/kg administered via oral gavage by RP-HPLC analysis; format: ADME, organism-based, Macaca fascicularis; parameters: time < 24 hr, dose 15 mg/kg, route oral
[19] = AUC (0 to 24 hrs) in cynomolgus monkey plasma at 2 mg/kg administered via oral gavage by RP-HPLC analysis; format: ADME, organism-based, Macaca fascicularis; parameters: dose 2 mg/kg, time < 24 hr, route oral; in short: as §1
[20] = Tmax in cynomolgus monkey plasma at 10 mg/kg administered via oral gavage by RP-HPLC analysis; format: ADME, organism-based, Macaca fascicularis; in short: as §1
[21] = Drug level in cynomolgus monkey plasma treated with 30 mg/kg 5-(5-Chloro-1-methyl-2-(6-phenylhexyl)-1H-indol-3-yl)-3-methyl-5-oxopentanoic Acid administered via oral gavage assessed as compound formation after 12 hrs by RP-HPLC analysis; format: ADME, organism-based, Macaca fascicularis; settings: in vivo
In short: (§3)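 Monkeys received 30 mg/kg by oral gavage in EtOH/20 mM NaHCO3 pH 8.0 vehicle. A plasma extract taken 12 h later was run by RP-HPLC on a C18 column (4 µm, 3.9 x 150 mm) with a 15-min gradient of 70–100% MeOH in H2O, both containing 0.02% HOAc. The tetramethylene analog served as internal standard.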

[22] = Cmax in cynomolgus monkey plasma at 10 mg/kg administered via oral gavage by RP-HPLC analysis; format: ADME, organism-based, Macaca fascicularis; parameters: dose 10 mg/kg, route oral; in short: as §1
[23] = Plasma concentration in cynomolgus monkey at 30 mg/kg administered via oral gavage after 3 days by RP-HPLC analysis; format: ADME, organism-based, Macaca fascicularis; in short: as §1
[24] = Half life in cynomolgus monkey plasma at 30 mg/kg administered via oral gavage by RP-HPLC analysis; format: ADME, organism-based, Macaca fascicularis; in short: as §1
[25] = Tmax in cynomolgus monkey plasma at 1 mg/kg administered via oral gavage by RP-HPLC analysis; format: ADME, organism-based, Macaca fascicularis; in short: as §1
[26] = AUC (0 to 24 hrs) in cynomolgus monkey plasma at 1 mg/kg administered via oral gavage by RP-HPLC analysis; format: ADME, organism-based, Macaca fascicularis; parameters: time < 24 hr, dose 1 mg/kg, route oral; in short: as §1
[27] = Cmax in cynomolgus monkey plasma at 15 mg/kg administered via oral gavage by RP-HPLC analysis; format: ADME, organism-based, Macaca fascicularis; parameters: dose 15 mg/kg, route oral
[28] = AUC (0 to 24 hrs) in cynomolgus monkey plasma at 10 mg/kg administered via oral gavage by RP-HPLC analysis; format: ADME, organism-based, Macaca fascicularis; parameters: time < 24 hr, dose 10 mg/kg, route oral; in short: as §1
[29] = Tmax in cynomolgus monkey plasma at 15 mg/kg administered via oral gavage by RP-HPLC analysis; format: ADME, organism-based, Macaca fascicularis
[30] = Drug metabolism in cynomolgus monkey plasma at 30 mg/kg administered via oral gavage assessed as metabolite (S)-5-(5-Chloro-2-((S)-1-hydroxy-6-phenylhexyl)-1-methyl-1Hindol-3-yl)-3-methyl-5-oxopentanoic acid formation after 24 hrs by chiral-HPLC analysis; format: ADME, organism-based, Macaca fascicularis; settings: in vivo; in short: as §2
[31] = Plasma concentration in cynomolgus monkey at 30 mg/kg administered as oral gavage measured after 1 hr by RP-HPLC analysis; format: ADME, organism-based, Macaca fascicularis; in short: as §1
[32] = Plasma concentration in cynomolgus monkey at 30 mg/kg administered as oral gavage measured after 8 hrs by RP-HPLC analysis; format: ADME, organism-based, Macaca fascicularis; in short: as §1
[33] = Drug metabolism in cynomolgus monkey plasma at 30 mg/kg administered via oral gavage assessed as phenylpentamethylene side chain modification after 12 hrs by RP-HPLC analysis; format: ADME, organism-based, Macaca fascicularis; settings: in vivo; in short: as §3
[34] = Drug metabolism in cynomolgus monkey plasma at 30 mg/kg administered via oral gavage assessed as metabolite (S)-5-(5-Chloro-2-((S)-1-hydroxy-6-phenylhexyl)-1-methyl-1Hindol-3-yl)-3-methyl-5-oxopentanoic acid formation after 12 hrs by RP-HPLC analysis; format: ADME, organism-based, Macaca fascicularis; settings: in vivo; in short: as §3

Oxoeicosanoid receptor 1, sequence (Q8TDS5 whole entry): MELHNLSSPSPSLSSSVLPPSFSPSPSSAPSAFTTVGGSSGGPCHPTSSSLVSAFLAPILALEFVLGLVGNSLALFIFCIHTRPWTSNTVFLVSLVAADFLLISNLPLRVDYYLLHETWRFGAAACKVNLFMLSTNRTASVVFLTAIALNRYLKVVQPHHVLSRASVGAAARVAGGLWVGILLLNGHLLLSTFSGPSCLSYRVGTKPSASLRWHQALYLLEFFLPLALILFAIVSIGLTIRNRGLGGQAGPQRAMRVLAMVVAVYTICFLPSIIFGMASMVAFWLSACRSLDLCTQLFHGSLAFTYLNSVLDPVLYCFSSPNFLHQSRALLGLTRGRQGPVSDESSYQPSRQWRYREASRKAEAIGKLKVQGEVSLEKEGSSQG

SMILES: C[C@H](CC(=O)O)CC(=O)c1c(CCCCCCc2ccccc2)n(C)c2ccc(Cl)cc12
- Cmax [1]: 4.5 µM
- Cmax [2]: 106 µM
- Cmax [3]: 7.8 µM
- Tmax [4]: 1.3 h
- half-life [5]: 54 min
- Tmax [6]: 1.2 h
- half-life [7]: 204 min
- Tmax [8]: 42 min
- AUC(0-t) at 24 h [9]: 684 µM·h
- concentration at 168 h [10]: 40 nM
- half-life [11]: 114 min
- Cmax [12]: 18 µM
- half-life [13]: 168 min
- IC50 (Oxoeicosanoid receptor 1): 0.12 nM
- AUC(0-t) at 24 h [14]: 78 µM·h
- concentration at 24 h [15]: 1000 nM
- half-life [16]: 66 min
- Drug metabolism [17]: Metabolite_Detected
- AUC(0-t) at 24 h [18]: 169 µM·h
- AUC(0-t) at 24 h [19]: 26 µM·h
- Tmax [20]: 1.2 h
- Drug uptake [21]: Active
- Cmax [22]: 35 µM
- concentration at 72 h [23]: 160 nM
- half-life [24]: 210 min
- Tmax [25]: 42 min
- AUC(0-t) at 24 h [26]: 13 µM·h
- Cmax [27]: 32 µM
- AUC(0-t) at 24 h [28]: 171 µM·h
- Tmax [29]: 0.8 h

SMILES: C[C@H](CC(=O)O)CC(=O)c1c([C@H](O)CCCCCc2ccccc2)n(C)c2ccc(Cl)cc12
- IC50 (Oxoeicosanoid receptor 1): 260 nM

SMILES: C[C@@H](CC(=O)O)CC(=O)c1c(CCCCCCc2ccccc2)n(C)c2ccc(Cl)cc12
- half-life [7]: 558 min
- Drug metabolism [30]: Metabolite_Detected
- concentration at 24 h [15]: > 20000 nM
- AUC(0-t) at 24 h [18]: 1080 µM·h
- Drug uptake [21]: Active
- Cmax [27]: 79 µM
- Tmax [29]: 2.5 h

SMILES: C[C@@H](CC(=O)O)CC(=O)c1c([C@H](O)CCCCCc2ccccc2)n(C)c2ccc(Cl)cc12
- IC50 (Oxoeicosanoid receptor 1): 750 nM

SMILES: CCCCCCc1c(C(=O)CC(C)CC(=O)O)c2cc(Cl)ccc2n1C (racemic)
- Cmax [2]: 121 µM
- Tmax [4]: 0.6 h
- AUC(0-t) at 24 h [9]: 198 µM·h
- IC50 (Oxoeicosanoid receptor 1): 17 to 26 nM
- half-life [24]: 42 min

SMILES: CC(CC(=O)O)CC(=O)c1c(CCCCCCc2ccccc2)n(C)c2ccc(Cl)cc12 (racemic)
- Cmax [2]: 108 µM
- Tmax [4]: 2.5 h
- AUC(0-t) at 24 h [9]: 1250 µM·h
- Drug metabolism [34]: Metabolite_Detected
- IC50 (Oxoeicosanoid receptor 1): 0.28 nM
- half-life [24]: 444 min

The remaining lines, values ahead:

- IC50 (Oxoeicosanoid receptor 1): 18 nM
SMILES: CC(CC(=O)O)CC(=O)n1c(CCCCc2ccccc2)cc2ccc(Cl)cc21 (stereo not drawn)

- Cmax [2]: 27 µM
- Tmax [4]: 0.9 h
- concentration at 1 h [31]: > 25 µM
- AUC(0-t) at 24 h [9]: 55 µM·h
- half-life [24]: 72 min
- concentration at 8 h [32]: < 500 nM
SMILES: CCCCCCc1cc2ccc(Cl)cc2n1C(=O)CC(C)CC(=O)O (racemic)

- Cmax [2]: 55 µM
- Tmax [4]: 2 h
- Drug metabolism [33]: Metabolite_Detected
- AUC(0-t) at 24 h [9]: 294 µM·h
- IC50 (Oxoeicosanoid receptor 1): 2.1 nM
- half-life [24]: 180 min
SMILES: CC(CC(=O)O)CC(=O)n1c(CCCCCc2ccccc2)cc2ccc(Cl)cc21 (racemic)
